Source: ChEMBL document CHEMBL1145123, “Trisubstituted acridine derivatives as potent and selective telomerase inhibitors” (J Med Chem, 2003)

Experiments:
[1] = Cytotoxicity against ovarian carcinoma A2780 cell lines; type: functional, cell-based; conditions: Homo sapiens
How it was run: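 SRB assay. Cells were seeded at 3000–6000 per well and attached overnight. Salts dissolved in water at 500 μM were added in quadruplicate at 0.05, 0.25, 1, 5 and 25 μM final for 96 h. Cells were then fixed with cold 10% TCA and stained with 0.4% SRB. A540 was expressed as % of untreated control, and IC50 was derived.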

[2] = target: Telomerase reverse transcriptase (Homo sapiens, UniProt O14746); experiment: Inhibitory activity against human telomerase
How it was run: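 Modified TRAP assay with extract protein (0.04 μg) from exponentially growing A2780 cells. The enzyme was heat-inactivated at 80 °C, then CX primer was added and 31 PCR cycles were run. Products were quantified by gel phosphorimaging or filter scintillation counting. Agents were first screened against Taq polymerase at 1–50 μM.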

[3] = […]; type: functional, cell-based; conditions: Homo sapiens, A-431
Homo sapiens [4] = species on record: Homo sapiens; experiment: Affinity constant for binding to human 22-mer quadruplex; type: functional
Nucleic Acid = experiment: (§1) Affinity constant for binding to duplex DNA; type: functional, Homo sapiens
Homo sapiens [5] = species on record: Homo sapiens; experiment: as §1; type: functional, organism-based

Telomerase reverse transcriptase, sequence (O14746 whole entry): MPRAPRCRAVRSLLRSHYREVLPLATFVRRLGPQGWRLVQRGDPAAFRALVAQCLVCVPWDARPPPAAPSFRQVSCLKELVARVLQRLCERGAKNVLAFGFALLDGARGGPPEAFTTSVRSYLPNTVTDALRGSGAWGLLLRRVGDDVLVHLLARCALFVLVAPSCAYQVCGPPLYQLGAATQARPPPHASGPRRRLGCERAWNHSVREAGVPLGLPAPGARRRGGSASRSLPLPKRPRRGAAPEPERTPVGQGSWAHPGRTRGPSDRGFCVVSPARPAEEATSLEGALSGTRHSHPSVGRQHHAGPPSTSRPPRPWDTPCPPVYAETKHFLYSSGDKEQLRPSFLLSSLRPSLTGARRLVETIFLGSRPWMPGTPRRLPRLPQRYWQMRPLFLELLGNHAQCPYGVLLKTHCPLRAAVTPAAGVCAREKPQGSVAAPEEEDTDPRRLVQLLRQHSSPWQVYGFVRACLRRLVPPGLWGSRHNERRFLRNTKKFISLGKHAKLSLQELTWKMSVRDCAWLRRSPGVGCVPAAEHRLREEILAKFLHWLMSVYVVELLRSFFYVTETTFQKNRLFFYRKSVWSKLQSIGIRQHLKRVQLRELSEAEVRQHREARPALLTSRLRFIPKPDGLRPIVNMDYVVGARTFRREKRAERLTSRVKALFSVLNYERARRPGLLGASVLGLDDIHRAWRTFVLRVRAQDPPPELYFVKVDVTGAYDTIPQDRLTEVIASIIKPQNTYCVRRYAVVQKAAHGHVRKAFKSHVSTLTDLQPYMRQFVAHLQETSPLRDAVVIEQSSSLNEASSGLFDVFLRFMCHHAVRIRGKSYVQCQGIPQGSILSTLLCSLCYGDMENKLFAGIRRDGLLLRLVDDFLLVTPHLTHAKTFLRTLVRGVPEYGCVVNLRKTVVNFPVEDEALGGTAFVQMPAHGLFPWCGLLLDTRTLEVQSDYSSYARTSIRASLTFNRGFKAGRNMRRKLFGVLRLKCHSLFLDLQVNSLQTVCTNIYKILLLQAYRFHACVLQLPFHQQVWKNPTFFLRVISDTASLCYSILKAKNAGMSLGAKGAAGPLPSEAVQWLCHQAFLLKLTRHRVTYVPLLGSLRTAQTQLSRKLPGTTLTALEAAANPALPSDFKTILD

EC50 [2] [µM] | Ka (Homo sapiens [4]) [M⁻¹] | Ka (Nucleic Acid) [M⁻¹] | Ka (Homo sapiens [5]) [M⁻¹] | SMILES | IC50 [1] [µM] | IC50 [3] [µM]
0.15 |  |  |  | CSc1ccccc1Nc1c2ccc(NC(=O)CCN3CCCC3)cc2nc2cc(NC(=O)CCN3CCCC3)ccc12 | 0.1 | 2.5
0.57 |  |  |  | CN(C)CCNc1c2cc(NC(=O)CCN3CCCC3)ccc2nc2ccc(NC(=O)CCN3CCCC3)cc12 | 11 | > 25
0.21 |  |  |  | O=C(CCN1CCCC1)Nc1ccc2c(NC3CCCCC3)c3cc(NC(=O)CCN4CCCC4)ccc3nc2c1 | 10 | 14
0.08 |  |  |  | CN(C)CCCNc1c2ccc(NC(=O)CCN3CCCC3)cc2nc2ccc(NC(=O)CCN3CCCC3)cc12 | > 25 | > 25
0.17 |  |  |  | CN(C)c1ccc(Nc2c3ccc(NC(=O)CCN4CCCC4)cc3nc3ccc(NC(=O)CCN4CCCC4)cc23)cc1 | 7.9 | 10
1.29 |  |  |  | O=C(CCN1CCCC1)Nc1ccc2nc3ccc(NC(=O)CCN4CCCC4)cc3c(Nc3ccccc3)c2c1 | 2.6 | 12.5
0.1 |  |  |  | CN(C)c1cccc(Nc2c3ccc(NC(=O)CCN4CCCC4)cc3nc3cc(NC(=O)CCN4CCCC4)ccc23)c1 | 7.9 | 2
0.1 |  |  |  | CSc1cccc(Nc2c3ccc(NC(=O)CCN4CCCC4)cc3nc3cc(NC(=O)CCN4CCCC4)ccc23)c1 | 2.8 | 1.3
0.05 |  |  |  | O=C(CCN1CCCC1)Nc1ccc2c(NC3CC3)c3ccc(NC(=O)CCN4CCCC4)cc3nc2c1 | 19 | > 25
0.09 |  |  |  | O=C(CCN1CCCC1)Nc1ccc2c(NC3CCCCC3)c3ccc(NC(=O)CCN4CCCC4)cc3nc2c1 | 12.5 | 2.5
0.6 |  |  |  | CN(C)c1cccc(Nc2c3cc(NC(=O)CCN4CCCC4)ccc3nc3ccc(NC(=O)CCN4CCCC4)cc23)c1 | 3.2 | 12.6
1.09 |  |  |  | Nc1cccc(Nc2c3cc(NC(=O)CCN4CCCC4)ccc3nc3ccc(NC(=O)CCN4CCCC4)cc23)c1 | 6.3 | > 25
0.02 |  |  |  | Nc1ccccc1Nc1c2ccc(NC(=O)CCN3CCCC3)cc2nc2cc(NC(=O)CCN3CCCC3)ccc12 | 11 | 7.1
0.066 |  |  |  | O=C(CCN1CCCC1)Nc1ccc2c(NCc3cccnc3)c3ccc(NC(=O)CCN4CCCC4)cc3nc2c1 | > 25 | > 25
0.27 |  |  |  | CN(C)CCNc1c2ccc(NC(=O)CCN3CCCC3)cc2nc2ccc(NC(=O)CCN3CCCC3)cc12 | > 25 | > 25
0.018 | 57000000 | 4900000 |  | CN(C)CCNc1c2ccc(NC(=O)CCN3CCCC3)cc2nc2cc(NC(=O)CCN3CCCC3)ccc12 | > 25 | > 25
1.33 |  |  |  | O=C(CCN1CCCC1)Nc1ccc2c(Nc3ccccc3)c3cc(NC(=O)CCN4CCCC4)ccc3nc2c1 | 5.6 | 14
0.05 |  |  |  | O=C(CCN1CCCC1)Nc1ccc2c(NCCN3CCCCC3)c3ccc(NC(=O)CCN4CCCC4)cc3nc2c1 | 12.6 | 11.2
0.1 |  |  |  | CC(=O)Nc1cccc(Nc2c3ccc(NC(=O)CCN4CCCC4)cc3nc3cc(NC(=O)CCN4CCCC4)ccc23)c1 | > 25 | > 25

EC50 [2] [µM] | Ka (Homo sapiens [4]) [M⁻¹] | Ka (Nucleic Acid) [M⁻¹] | Ka (Homo sapiens [5]) [M⁻¹] | SMILES | IC50 [1] [µM] | IC50 [3] [µM]
0.46 |  |  |  | COc1ccc(Nc2c3cc(NC(=O)CCN4CCCC4)ccc3nc3ccc(NC(=O)CCN4CCCC4)cc23)cc1 | 10 | 12.6
0.2 |  |  |  | Nc1ccc(Nc2c3cc(NC(=O)CCN4CCCC4)ccc3nc3ccc(NC(=O)CCN4CCCC4)cc23)cc1 | > 25 | > 25
0.06 |  |  |  | CN(C)CCCNc1c2ccc(NC(=O)CCN3CCCC3)cc2nc2cc(NC(=O)CCN3CCCC3)ccc12 | > 25 | > 25
0.14 |  |  |  | COCCNc1c2ccc(NC(=O)CCN3CCCC3)cc2nc2cc(NC(=O)CCN3CCCC3)ccc12 | 10 | 10
0.074 | 16000000 | 500000 |  | Nc1ccc(Nc2c3ccc(NC(=O)CCN4CCCC4)cc3nc3cc(NC(=O)CCN4CCCC4)ccc23)cc1 | 25 | 25
0.06 |  |  |  | Nc1cccc(Nc2c3ccc(NC(=O)CCN4CCCC4)cc3nc3cc(NC(=O)CCN4CCCC4)ccc23)c1 | 12.6 | 12.6
0.115 | 16000000 |  | 400000 | CN(C)c1ccc(Nc2c3ccc(NC(=O)CCN4CCCC4)cc3nc3cc(NC(=O)CCN4CCCC4)ccc23)cc1 | 10 | 15.8
0.04 |  |  |  | CC(=O)c1ccc(Nc2c3ccc(NC(=O)CCN4CCCC4)cc3nc3cc(NC(=O)CCN4CCCC4)ccc23)cc1 | 3.2 | 2.2
0.21 |  |  |  | O=C(CCN1CCCC1)Nc1ccc2c(NC3CCCCCC3)c3ccc(NC(=O)CCN4CCCC4)cc3nc2c1 | 3.2 | 3.2
0.08 |  |  |  | Nc1ccc(Nc2c3ccc(NC(=O)CCN4CCCC4)cc3nc3ccc(NC(=O)CCN4CCCC4)cc23)cc1 | > 25 | > 25
0.5 |  |  |  | CN(C)c1ccc(Nc2c3cc(NC(=O)CCN4CCCC4)ccc3nc3ccc(NC(=O)CCN4CCCC4)cc23)cc1 | 19 | > 25
0.21 |  |  |  | Nc1cccc(Nc2c3ccc(NC(=O)CCN4CCCC4)cc3nc3ccc(NC(=O)CCN4CCCC4)cc23)c1 | 15.8 | > 25
2.73 |  |  |  | COc1cccc(Nc2c3cc(NC(=O)CCN4CCCC4)ccc3nc3ccc(NC(=O)CCN4CCCC4)cc23)c1 | 2.5 | 10
1.03 |  |  |  | O=C(CCN1CCCC1)Nc1ccc2nc3ccc(NC(=O)CCN4CCCC4)cc3c(Nc3ccccc3O)c2c1 | 10 | > 25
0.11 |  |  |  | Nc1ccccc1Nc1c2ccc(NC(=O)CCN3CCCC3)cc2nc2ccc(NC(=O)CCN3CCCC3)cc12 | 15.8 | > 25
0.07 |  |  |  | O=C(CCN1CCCC1)Nc1ccc2c(Nc3ccc(F)cc3)c3ccc(NC(=O)CCN4CCCC4)cc3nc2c1 | 3.2 | 0.5
0.17 |  |  |  | Nc1ccccc1Nc1c2cc(NC(=O)CCN3CCCC3)ccc2nc2ccc(NC(=O)CCN3CCCC3)cc12 | 17.8 | > 25
0.018 |  |  |  | CN1CCCC1CCNc1c2ccc(NC(=O)CCN3CCCC3)cc2nc2cc(NC(=O)CCN3CCCC3)ccc12 (stereo unspecified) | > 25 | 25

SMILES | EC50 [2] [µM] | Ka (Homo sapiens [4]) [M⁻¹] | Ka (Nucleic Acid) [M⁻¹] | Ka (Homo sapiens [5]) [M⁻¹] | IC50 [1] [µM] | IC50 [3] [µM]
O=C(CCN1CCCC1)Nc1ccc2cc3ccc(NC(=O)CCN4CCCC4)cc3nc2c1 | 5.2 | 1300000 | 1100000 |  | 2.6 | 
